pIC50: −log10 of the molar value. Active and inactive are the calls of the source. The rule behind the calls is not given here.
Tests used:
MDA-MB-231 [1] = assay: Dose required to inhibit cell growth was determined against MDA-MB-231 cell line of human non-hormone dependent breast carcinoma; NA= Not active represents IC50 >400 uM; assay type: functional, cell-based
How it was run: (§1)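 Alamar Blue growth-inhibition assay. Cells ((1–5) × 10³ per well) were preincubated for 24 h, then exposed to increasing drug concentrations for 72 h at 37 °C. Alamar Blue (20%) was added and fluorescence read at ex 485 / em 590 nm. IC50 is the dose inhibiting growth by 50%. Means of ≥3 independent determinations.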

P388 [2] = assay: Dose required to inhibit cell growth was determined against P388D1 cell line of murine lymphocytotic leukemia; NA= Not active represents IC50 >400 uM; assay type: functional, cell-based; conditions: Mus musculus; how it was run: as §1
LoVo [3] = assay: Dose required to inhibit cell growth was determined against LoVo cell line of human adenocarcinoma; NA= Not active represents IC50 >400 uM; assay type: functional, cell-based; how it was run: as §1
K562 = assay: Dose required to inhibit cell growth was determined against K562 cell line of chronic myelogenous leukemia; assay type: functional, cell-based; conditions: Homo sapiens
How it was run: (§2)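 Alamar Blue growth assay. (1–5) × 10^3 cells per well preincubated 24 h, then exposed to increasing drug concentrations for 72 h at 37 °C. Medium replaced with PBS containing 20% Alamar Blue, fluorescence read at 485/590 nm. IC50 is the dose inhibiting growth by 50%.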

LoVo [4] = assay: Dose to inhibit cell growth determined against LoVo cell line of human adenocarcinoma; assay type: functional, cell-based; how it was run: as §2
CHO [5] = assay: Dose required to inhibit cell growth was determined against CHO cell line; assay type: functional, cell-based; conditions: Cricetulus griseus; how it was run: as §2
P388 [6] = assay: Dose required to inhibit cell growth was determined against P388D1 cell line of murine lymphocytotic leukemia; assay type: functional, cell-based; conditions: Mus musculus; how it was run: as §2
HT-29 = assay: Dose required to inhibit cell growth was determined against HT-29 cell line of human adenocarcinoma; assay type: functional, cell-based; how it was run: as §2
MDA-MB-231 [7] = assay: Dose required to inhibit cell growth was determined against MDA-MB-231 cell line of human non-hormone dependent breast carcinoma; assay type: functional, cell-based; how it was run: as §2
L1210 = assay: Dose required to inhibit cell growth was determined against L1210 cell line of murine lymphocytotic leukemia; assay type: functional, cell-based; conditions: Mus musculus; how it was run: as §2
CHO [8] = assay: Dose required to inhibit cell growth was determined against CHO cell line; Not active represents IC50 >400 uM; assay type: functional, cell-based; conditions: Cricetulus griseus; how it was run: as §1
MDA-MB-231 [9] = assay: Dose required to inhibit cell growth was determined against MDA-MB-231 cell line of human non-hormone dependent breast carcinoma; Not active represents IC50 >400 uM; assay type: functional, cell-based; how it was run: as §1
MDA-MB-231 [10] = assay: DNA damages caused in MDA-MB-231 cells after 2 hr compound exposure to 400 uM concentration; assay type: functional, Homo sapiens
How it was run: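 Growing MDA-MB-231 cells held 2 h at 37 °C in medium with or without 400 μM compound. Cells washed in cold PBS and lysed in Tris/SDS/EDTA/deferoxamine/proteinase K buffer. DNA isolated by salting out, then 3'-end labeled by T4 DNA polymerase nucleotide exchange. Incorporated radioactivity measured by dot filtration, expressed as dCps exchanged/ng DNA. Means ± SD, ≥3 determinations.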

[11] = Glutathione activity was measured after incubation with a conc. of 500 uM
How it was run: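 Cell-free thiol assay. GSH 500 µM with 1 mM EDTA and 500 µM drug (from 2% ethanol solution) in 0.1 M phosphate buffer pH 7.4, 60 min at room temperature. DTNB (0.133 mM) was then added and A412 read. Reported as % of no-drug control, in triplicate.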

MDA-MB-231 [12] = assay: Beta tubulin alkylation activity in MDA-MB-231 cells; assay type: functional, Homo sapiens; parameters: concentration or dose not given beside the values
How it was run: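 MDA-MB-231 cells (~5 × 10^6), exponentially growing, exposed to 30 μM compound for 24 h at 37 °C. Lysed in Laemmli buffer, run on 10% SDS-PAGE, immunoblotted with anti-β-tubulin (TUB 2.1, 1:500) and peroxidase anti-mouse secondary, ECL detection. Normal and alkylated band densities integrated to give % alkylated β-tubulin. Representative of three experiments.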

[13] = target: T1, Glutathione reductase, mitochondrial (Homo sapiens) (UniProt P00390); assay: Glutathione reductase activity was measured after incubation with a conc. of 500 uM; assay type: functional
T1 sequence (whole entry): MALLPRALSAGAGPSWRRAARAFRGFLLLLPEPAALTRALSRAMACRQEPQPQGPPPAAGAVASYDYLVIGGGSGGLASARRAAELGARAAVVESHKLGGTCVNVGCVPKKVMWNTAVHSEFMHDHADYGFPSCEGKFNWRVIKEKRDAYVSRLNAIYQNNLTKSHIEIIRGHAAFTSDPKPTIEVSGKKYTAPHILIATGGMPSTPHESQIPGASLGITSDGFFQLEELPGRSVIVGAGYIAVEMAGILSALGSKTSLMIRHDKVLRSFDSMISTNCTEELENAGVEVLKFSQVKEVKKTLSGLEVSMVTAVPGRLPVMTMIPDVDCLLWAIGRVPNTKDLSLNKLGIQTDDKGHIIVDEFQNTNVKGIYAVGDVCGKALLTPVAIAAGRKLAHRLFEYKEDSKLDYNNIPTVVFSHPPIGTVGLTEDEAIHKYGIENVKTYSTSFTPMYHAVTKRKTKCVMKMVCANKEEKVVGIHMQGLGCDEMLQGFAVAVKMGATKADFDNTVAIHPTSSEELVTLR
How it was run: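 Purified glutathione reductase (0.016 U/mL) with 100 µM NADPH, 1 mM EDTA, 1 mg/mL BSA and 500 µM drug (from 2% ethanol solution) in 0.1 M phosphate pH 7.4, preincubated 60 min at 30 °C. GSSG was then added for 60 min at 30 °C. Activity is the […] over 3 min, as % of no-drug control, in triplicate.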

[14] = Alkylating activity by using 4-(4-nitrobenzyl)-pyridine(NBP) colorimetric assay
How it was run: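 NBP colorimetric assay. Drug at 400 nmol/mL in ethanol was mixed with 10% NBP in ethanol and 50 mM sodium acetate pH 4.3, then heated at 80 °C for 60, 90, 120 or 150 min. Samples were chilled and basified with KOH/ethanol, and A570 was read against a drug-free blank. The alkylation rate (A570/min) is the slope of a linear regression of absorbance vs time. Mean ± SD of ≥3 independent experiments.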

SMILES	pIC50 (K562)	pIC50 (LoVo [4])	pIC50 (CHO [5])	pIC50 (P388 [6])	pIC50 (HT-29)	pIC50 (MDA-MB-231 [7])	pIC50 (L1210)	also measured
Cc1ccccc1NC(=O)NCCCl								NA (MDA-MB-231 [1]): inactive; NA (P388 [2]): inactive; NA (LoVo [3]): inactive
CCCc1ccc(NC(=O)NCCCl)cc1	5.09	5.00	4.72	4.96	4.64	4.74	5.05	
CCNC(=O)Nc1ccc(C(C)CC)cc1 (stereo unspecified)	4.00				3.88		4.37	NA (CHO [8]): inactive; NA (MDA-MB-231 [9]): inactive
Cc1ccc(NC(=O)NCCCl)cc1C	5.46	5.46	5.06	5.38	5.27	5.14	5.42	
CCCCCCc1ccc(NC(=O)NCCCl)cc1	5.15	5.21	4.82	5.09	4.92	4.82	5.30	DNA damage (MDA-MB-231 [10]): 2.32 10e7 exchanged dCps (ng of DNA); Activity [11]: 100%; Activity (MDA-MB-231 [12]): 34%; Activity [13]: 99%; Activity [14]: 3.1 A570 min-1
CCCCCCCc1ccc(NC(=O)NCCCl)cc1	4.80	4.82	4.66	4.74	4.60	4.52	4.89	
O=C(NCCCl)Nc1cccc2ccccc12	3.97	3.82	3.97	3.89		3.82	3.93	
CC(C)(C)Cc1ccc(NC(=O)NCCCl)cc1	4.68		4.46		4.44	4.47	4.72	
CCCNC(=O)Nc1ccc(C(C)CC)cc1 (stereo unspecified)	3.97				3.88		4.52	NA (CHO [8]): inactive; NA (MDA-MB-231 [9]): inactive
O=C(NCCCl)Nc1cccc(I)c1	4.77	4.44	4.46	4.47	4.62	4.57	4.57	
O=C(NCCCl)Nc1ccc(Cl)cc1	5.04	4.64	4.72	4.96	4.85	4.51	5.02	
O=C(NCCCl)Nc1ccc(C2CCCCC2)cc1	4.74	4.66	4.64	4.66	4.42	4.36	4.80	
CCCCCCCCCCCCc1ccc(NC(=O)NCCCl)cc1								NA (MDA-MB-231 [1]): inactive; NA (P388 [2]): inactive; NA (LoVo [3]): inactive
O=c1[nH]c2ccccc2c(=O)n1CCCl								NA (MDA-MB-231 [1]): inactive; NA (P388 [2]): inactive; NA (LoVo [3]): inactive
Cc1cccc(C)c1NC(=O)NCCCl								NA (MDA-MB-231 [1]): inactive; NA (P388 [2]): inactive; NA (LoVo [3]): inactive
Cc1cc(C)cc(NC(=O)NCCCl)c1	5.00	5.06	4.61	5.07	4.70	4.70	5.06	
CCc1ccc(NC(=O)NCCCl)cc1	5.60	5.49	5.19	5.28	5.19	5.30	5.57	

SMILES	pIC50 (K562)	pIC50 (LoVo [4])	pIC50 (CHO [5])	pIC50 (P388 [6])	pIC50 (HT-29)	pIC50 (MDA-MB-231 [7])	pIC50 (L1210)	also measured
CC(C)c1ccc(NC(=O)NCCCl)cc1	5.89	6.00	5.49	5.68	5.30	5.60	5.92	Activity [11]: 100%; Activity (MDA-MB-231 [12]): 65%; Activity [13]: 100%; Activity [14]: 3 A570 min-1
CCC(C)c1ccc(NC(=O)NCCCl)cc1 (stereo unspecified)	5.89	5.66	5.40	5.62	5.44	5.51	5.89	Activity [11]: 100%; Activity (MDA-MB-231 [12]): 76%; Activity [13]: 100%; Activity [14]: 3.1 A570 min-1
CCCCCc1ccc(NC(=O)NCCCl)cc1	5.21	5.28	4.89	5.14	4.92	4.92	5.27	DNA damage (MDA-MB-231 [10]): 1.93 10e7 exchanged dCps (ng of DNA); Activity [11]: 100%; Activity (MDA-MB-231 [12]): 40%; Activity [13]: 99%; Activity [14]: 2.9 A570 min-1
CCCCc1ccc(NC(=O)NCCCl)cc1	5.00	5.00	4.74	5.00	4.66	4.72	4.92	
Cc1ccc(NC(=O)NCCCl)cc1	4.80	4.70	4.59	4.52	4.64	4.60	4.80	
Cc1cccc(NC(=O)NCCCl)c1C								NA (MDA-MB-231 [1]): inactive; NA (P388 [2]): inactive; NA (LoVo [3]): inactive
CC(C)CCc1ccc(NC(=O)NCCCl)cc1	4.82		4.72		4.48	4.49	4.85	
CCCCCCCCCCc1ccc(NC(=O)NCCCl)cc1								NA (MDA-MB-231 [1]): inactive; NA (P388 [2]): inactive; NA (LoVo [3]): inactive
O=C(NCCCl)Nc1ccc(Br)cc1	5.34	4.96	5.00	5.00	5.05	5.00	5.09	
CC(C)Cc1ccc(NC(=O)NCCCl)cc1	4.96		4.64		4.68	4.62	4.96	
CCCCCCCCc1ccc(NC(=O)NCCCl)cc1		4.54		4.49		4.48		
CCCNC(=O)Nc1ccc(C(C)C)cc1	4.28		3.88		4.12		4.85	NA (MDA-MB-231 [9]): inactive
Cc1cccc(NC(=O)NCCCl)c1		4.22		4.12		4.22		
Cc1cc(C)c(NC(=O)NCCCl)c(C)c1								NA (MDA-MB-231 [1]): inactive; NA (P388 [2]): inactive; NA (LoVo [3]): inactive
CCCNC(=O)Nc1ccc(C(C)(C)C)cc1	4.52		3.88		4.46	3.88	5.27	
CC(Cl)CNC(=O)Nc1ccc(C(C)(C)C)cc1 (stereo unspecified)	4.64		4.28		4.68	4.28	5.22	

From ChEMBL document CHEMBL1134792, “Antimitotic antitumor agents: synthesis, structure-activity relationships, and biological characterization of N-aryl-N'-(2-chloroethyl)ureas as new selective alkylating agents” (J Med Chem, 2001)
